# High-throughput results deposited in PubChem by The Scripps Research Institute Molecular Screening Center.
# HTRA1 inh: blocks human HTRA1 serine peptidase. recombinant HTRA1, FP-rhodamine activity-based probe, fluorescence polarization. inhibition, % at 5.96 µM. actives 0.5% (n = 340,000); in the data active = inhibition above about 36%;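 also: 0% = enzyme with DMSO and 100% = wells lacking enzyme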
# TCR-CD3 inh: human TCR-CD3 binding inhibition. TAMRA-labeled TCR probe fluorescence, biochemical. inhibition, % at 9.4 µM. actives 0.37% (n = 360,000);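 also: recombinant mutant TCR 2C K166C tagged with TAMRA read by polarization; 0% = receptor in buffer alone and 100% = receptor with positive control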
# SIAE inh: inhibitors of human sialic acid acetylesterase SIAE; Q9HAT2; inhibition, % at 9.66 µM; actives 0.69% (n = 370,000); SIAE FP-Rh probe binding, fluorescence polarization;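 active = inhibition above a cutoff: mean of compounds within the control limits plus 3 SD of those, cut at about 17% in these data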;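 also: 0% = plate median of compound wells and 100% = probe without SIAE protein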
# ABHD4 inh: ABHD4 (mouse) inhibition, primary FP screen | AID 720543 | Q8VD66 | inhibition, % at 8.92 µM | purified mABHD4, FP-Rh probe fluorescence polarization | actives 0.54% (n = 370,000);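 active = inhibition exceeding the mean over every tested compound plus 3 SD, cut at about 30% in these data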;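 also: 0% = plate median of compound wells and 100% = S159A mutant with DMSO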
# Target sequence (Q8VD66 whole entry, looked up): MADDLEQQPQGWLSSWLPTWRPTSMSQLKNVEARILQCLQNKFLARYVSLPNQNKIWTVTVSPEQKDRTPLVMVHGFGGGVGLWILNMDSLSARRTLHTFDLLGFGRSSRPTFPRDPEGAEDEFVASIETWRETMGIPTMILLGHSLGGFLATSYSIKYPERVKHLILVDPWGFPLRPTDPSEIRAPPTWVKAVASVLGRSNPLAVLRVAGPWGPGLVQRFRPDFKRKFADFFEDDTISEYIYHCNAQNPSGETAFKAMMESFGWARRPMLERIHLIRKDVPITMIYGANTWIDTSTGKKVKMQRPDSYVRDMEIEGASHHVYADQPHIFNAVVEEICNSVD
#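 Assay system: Wild-type mouse ABHD4 protein | Medium: HEPES pH 7.0 buffer, 150 mM NaCl, 0.01% Pluronic F-127 | Incubation: Enzyme–compound pre-incubation 45 min, then probe 60 min, both 25 °C | Technique: Fluorescence polarization with parallel and perpendicular emission, 525/598 nm | Evaluation: % inhibition of FP-Rh probe binding versus controls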
# PRMT1 inh: inhibitors of human PRMT1 | Q99873 | recombinant PRMT1, activity-based probe fluorescence polarization | inhibition, % at 2.79 µM | actives 1.3% (n = 370,000) | AID 652257;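 active = inhibition above about 21% made by adding two undisclosed values, limit read from the data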
# Target sequence (Q99873 whole entry, looked up): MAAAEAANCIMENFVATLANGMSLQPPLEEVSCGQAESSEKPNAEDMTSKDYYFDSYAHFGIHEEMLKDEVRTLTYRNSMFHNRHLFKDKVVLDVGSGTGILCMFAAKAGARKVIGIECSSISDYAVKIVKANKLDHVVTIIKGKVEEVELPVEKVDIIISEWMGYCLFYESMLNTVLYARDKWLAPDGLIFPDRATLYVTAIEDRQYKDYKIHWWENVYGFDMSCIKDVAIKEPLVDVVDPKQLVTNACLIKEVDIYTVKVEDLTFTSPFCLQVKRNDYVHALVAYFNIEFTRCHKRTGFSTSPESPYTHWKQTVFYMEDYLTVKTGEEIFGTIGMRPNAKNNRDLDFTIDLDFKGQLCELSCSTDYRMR
# BSA probe FL: BSA probe counter-screen for TCR-CD3 inhibitors; shares compounds with TCR-CD3 inh; TAMRA-labeled BSA probe fluorescence counterscreen; inhibition, % at 9.4 µM; actives 10% (n = 1,200); in the data active = inhibition above about 23%;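 also: 0% = buffer low control and 100% = reference high control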
# TCR-CD3 inh conf: confirmation of human TCR-CD3 interaction inhibitors; shares compounds with TCR-CD3 inh; TAMRA-labeled TCR probe fluorescence binding assay; inhibition, % at 9.4 µM; actives 48% (n = 1,200); AID 652036
# Active calls of the source: *; nt = no result shown. In the library only some 2.6% were active in any assay of this set; here they are far more common. Rule as the data show it, unless noted: active = inhibition above about 19%; inactive = the rest.
SMILES,HTRA1 inh,TCR-CD3 inh,SIAE inh,ABHD4 inh,PRMT1 inh,BSA probe FL,TCR-CD3 inh conf
CC(=O)CC[C@@H]1CC[C@]2(CCCN(C(=O)c3ccco3)C2)O1,nt,nt,3.4,6.8,-0.9,nt,nt
CC(=O)c1ccc(NC(=O)COC(=O)c2c3c(nc4ccccc24)/C(=C\c2cccs2)CCC3)cc1,-87.3,64.7*,-104.1,-42.5,-0.3,21.9,39.6*
CN(C)C(C(=O)Nc1cc(Cl)cc(Cl)c1)c1ccccc1 (stereo not given),-15.2,135.2*,0.9,-9.9,-0.9,2.5,0.2
O=C(/C=C/c1cccs1)c1ccc(NC(=O)c2cccc(Br)c2)cc1,-54.2,42.4*,-12.9,-35.8,-3.5,2.6,12.5
O=C(N/N=C/c1cc(Cl)cc([N+](=O)[O-])c1O)c1cccc(S(=O)(=O)N2CCOCC2)c1,-2.8,41.3*,12.2,23.2,1.8,-15.3,58.1*
O=C(N[C@H](C(=O)N1CCC[C@H]1C(=O)NC1CCCC1)C1CCCCC1)C1CCCC1,nt,2.4,2.0,2.1,-0.4,nt,nt
C/C(=N\NC(=O)c1nnn(-c2nonc2N)c1-c1ccccc1)c1ccccc1O,22.7,48.7*,-0.1,-3.9,7.8,-6.8,29.9*
O=C(NCCCl)NNC(=O)c1cc2ccccc2cc1O,10.0,19.0*,9.7,0.1,7.0,-4.0,16.4
COC1(OC)C(/C=C/c2ccc(Cl)cc2)C(C#N)(C#N)C1(OC)OC (stereo not given),-11.0,20.9*,-4.8,2.4,-4.0,-4.2,3.5
NC(=O)c1sc(=S)n2c1[nH]c(=O)c1sccc12,-2.1,-2.4,-26.0,6.9,1.6,nt,nt
O=C(N/N=C\c1ccc(Cl)s1)c1ccc(Cn2cccn2)o1,7.8,-6.2,12.2,1.4,-0.4,nt,nt
COC(=O)[C@]12C[C@H](CC(=O)NCc3ccccc3)C(=O)N(Cc3ccco3)C1=C[C@H](C(C)(C)C)O[C@@H]2C,nt,nt,1.1,7.0,4.8,nt,nt
O=C(N/N=C/c1cc(Cl)cc([N+](=O)[O-])c1O)c1ccc2c(c1)OCO2,25.1,41.0*,11.2,20.7,2.5,-18.0,47.2*
CCCC#Cc1ccc(CC[C@H]2O[C@H]3CC[C@@H](CO)O[C@H]3C[C@H]2NC(=O)CN2CCOCC2)cc1,nt,nt,-3.2,-5.5,-0.5,nt,nt
O=C(NCCc1cccc(Cl)c1)c1ccc(Cl)c([N+](=O)[O-])c1,-14.3,30.4*,-7.4,-23.0,2.0,3.1,0.7
CC(COc1cc(F)cc(C#N)c1)CN1CCC(C(O)(c2ccccc2)c2ccccc2)CC1 (stereo not given),nt,nt,-3.4,6.5,-8.0,nt,nt
O=C(NNC(=O)c1ccccc1O)c1ccc(S(=O)(=O)Nc2ccccc2)cc1,13.5,28.9*,12.1,10.2,-4.4,-18.7,8.9
CC1CCCCN1C(=O)CSc1nnc(-c2ccccc2O)o1 (stereo not given),21.1,26.6*,9.5,1.7,-2.1,13.1,21.3*
COc1cc(OC)cc(C(=O)NNC(=O)c2cc3ccccc3cc2O)c1,9.0,25.9*,9.8,-8.4,-1.3,-11.2,18.7
COc1ccccc1-n1ccnc(SCC(=O)NCc2ccccc2Cl)c1=O,0.4,5.0,-0.8,-0.5,20.4,nt,nt
CN1[C@H](Cc2ccccc2)COc2cc(N3CCSCC3)ccc2S1(=O)=O,nt,nt,1.2,0.8,2.1,nt,nt
COc1cc([N+](=O)[O-])cc(/C=N/NC(=O)c2cc(C)nc3ccccc23)c1O,6.0,23.5*,-3.9,19.0,9.6,-5.7,23.2*
CCc1c(C)sc(NC(=O)OC)c1C(=O)N1CCCCC1,12.1,19.4*,8.1,15.1,6.6,20.5,17.1
Cc1ccc(Cc2c(-c3cccc(Br)c3)nc3ccc(Cl)cn23)cc1,nt,-14.3,-2.3,3.1,5.0,nt,nt
Cc1ccc(NS(=O)(=O)c2ccc(Cl)c(C(=O)Nc3ccccc3-c3nc4ccccc4[nH]3)c2)cc1C,-137.1,77.7*,-219.1,-199.2,-2.7,17.8,36.6*
SMILES,HTRA1 inh,TCR-CD3 inh,SIAE inh,ABHD4 inh,PRMT1 inh,BSA probe FL,TCR-CD3 inh conf
O=[N+]([O-])c1cccc2[nH]c(CNc3nc(N4CCOCC4)nc4c3ncn4-c3ccsc3)nc12,nt,nt,-1.8,11.3,-3.8,nt,nt
C#CCOCCOCCOCCNc1nc(N2CCOCC2)nc(N2CCN(C(=O)[C@H](Cc3ccc(O)cc3)n3cc([C@@H](N)C(C)CC)nn3)CC2)n1 (stereo not given in full),-0.9,19.6*,2.1,6.5,0.3,-5.4,1.9
COc1ccc(NC(=O)CCC(=O)OC(C(=O)c2ccccc2)c2ccccc2)cc1 (stereo not given),-8.1,0.9,3.0,7.3,2.6,nt,nt
O=C(c1cccc(F)c1F)N(Cc1ccccn1)CC1CCCO1 (stereo not given),nt,nt,-9.4,-2.2,-0.9,nt,nt
CC(C)C(=O)Nc1ccc(C(=O)NNC(=S)NC(=O)c2ccccc2[N+](=O)[O-])cc1,5.9,25.8*,4.2,3.1,-0.2,-0.8,33.4*
Cc1c(NC(=S)N/N=C/c2cc([N+](=O)[O-])ccc2O)c(=O)n(-c2ccccc2)n1C,31.3,31.7*,11.7,27.4,4.2,-4.8,30.9*
Oc1ccc(Cl)cc1/C=N/c1nccs1,2.4,-1.3,4.0,-0.5,1.2,nt,nt
Oc1ccc(/C=N/N=C/c2ccc(O)c(O)c2)cc1O,30.5,50.9*,1.1,26.4,13.3,-7.3,67.4*
COC(=O)CCN(C(=O)c1ccc(N2CCCCC2)c([N+](=O)[O-])c1)c1ccccn1,-2.3,77.4*,11.4,6.6,3.8,0.8,1.7
CCNc1ccc(C(=O)O)cc1N,28.8,22.7*,6.5,20.5,1.7,22.2,13.9
COc1ccc(OCc2n[nH]c(=S)n2-c2ccc(C)cc2)cc1,-1.2,-0.6,2.8,8.3,8.2,nt,nt
CC(=O)Nc1ccc2c(c1)C(=O)N(C)[C@H]1CC[C@H](CC(=O)NCc3ccc(F)cc3)O[C@@H]1CO2,nt,nt,-1.7,7.1,0.0,nt,nt
O=C(c1cccc([N+](=O)[O-])c1)c1ccccn1,-0.3,8.4,4.5,-1.5,-2.6,nt,nt
Cc1cccn2c(=O)c3cc(C(N)=S)c(=N)n(CCCN4CCOCC4)c3nc12,14.5,22.5*,2.4,-0.3,1.0,-6.3,9.3
CCCCn1nnnc1SCC(=O)N1CCCC1,-6.7,20.8*,5.5,7.5,-2.2,4.4,2.7
COc1ccc(/C=C2\CC3(OC(=O)C4CCCCC4)CCCN2C3)cc1 (stereo not given),nt,nt,6.3,4.4,-2.2,nt,nt
Cn1cnc2c(cnn2C)c1=O,5.2,27.7*,3.8,-1.8,-0.6,1.2,3.2
